Screening results (PubChem)
CHRM4 antagonist: blocks acetylcholine activation of human M4 receptor. CHO-hM4 cells, ACh EC80, Fluo-8 calcium fluorescence. inhibition, % at 3 µM. hit rate 0.73% among 360,000. AID 624125;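 active means inhibition above its plate's cutoff, the mean inhibition of sample wells plus 3 SD, cut at about 27% in these data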
Target sequence (P08173 whole entry, looked up): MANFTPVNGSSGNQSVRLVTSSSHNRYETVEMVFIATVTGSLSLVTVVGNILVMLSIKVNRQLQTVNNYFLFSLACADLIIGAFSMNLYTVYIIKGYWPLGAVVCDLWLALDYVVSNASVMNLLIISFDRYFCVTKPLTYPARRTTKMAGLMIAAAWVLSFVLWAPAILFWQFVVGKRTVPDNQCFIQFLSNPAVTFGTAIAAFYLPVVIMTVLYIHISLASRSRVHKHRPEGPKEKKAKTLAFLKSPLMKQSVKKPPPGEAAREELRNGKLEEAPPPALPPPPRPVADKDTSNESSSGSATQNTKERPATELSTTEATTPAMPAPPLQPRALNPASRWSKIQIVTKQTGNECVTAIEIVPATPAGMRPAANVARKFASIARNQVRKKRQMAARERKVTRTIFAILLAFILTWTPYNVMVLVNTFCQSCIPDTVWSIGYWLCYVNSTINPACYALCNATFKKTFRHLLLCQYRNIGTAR
CHRM5 antagonist: blocks acetylcholine activation of human M5 receptor. inhibition, % at 3 µM. hit rate 0.59% among 360,000. CHO-hM5 cells, Fluo-8 calcium fluorescence, ACh EC80. P08912;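 active means inhibition above a per-plate cutoff, the mean of that plate's test compounds plus 3 SD, cut at about 27% in these data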
M4 PAM: potentiates acetylcholine response at human M4 receptor; activation, % at 3 µM; hit rate 0.4% among 360,000; CHO-K1 hM4/Gqi5, Fluo-8 calcium fluorescence, ACh EC20; 0% = ACh EC20, 100% = maximal ACh; P08173;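 active means activation above its plate's cutoff, the mean activation of sample wells plus 3 SD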
M5 PAM: CHRM5 positive allosteric modulation; P08912; CHO-K1 hM5, Fluo-8 calcium, ACh EC20 PAM; 0% = ACh EC20, 100% = ACh EC100; activation, % at 3 µM; hit rate 0.3% among 360,000;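 active means activation above the run cutoff, the mean activation of all test compounds plus 3 SD, cut at about 18% in these data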
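system = human M5 receptor in CHO-K1 cells | compound = one concentration, 3 µM final (nominal) | schedule = Post-acetylcholine fluorescence recording 140 s | signal = Fluo-8 calcium dye fluorescence, kinetic read | benchmarks = low control EC20 acetylcholine (0%), high control EC100 acetylcholine (100%) | repeats = singlicate, one well per test compound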
CHRM5 agonist: agonists of human muscarinic M5 receptor (CHRM5) | P08912 | CHO-K1 hM5 cells, Fluo-8 calcium fluorescence; 0% DMSO wells, 100% maximal acetylcholine response | activation, % at 3 µM | hit rate 0.19% among 360,000;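 active means activation above the run's mean over test compounds plus 3 SD, cut at about 23% in these data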;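 further: signal is peak over basal fluorescence ratio across the kinetic read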
CHRM4 agonist: CHRM4 agonism in calcium assay | P08173 | CHO-K1 hM4/Gqi5, Fluo-8 calcium fluorescence; vehicle 0%, full acetylcholine response 100% | activation, % at 3 µM | hit rate 0.14% among 360,000 | AID 624127;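 active means activation above the run mean over all test wells plus 3 SD, cut at about 32% in these data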;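 further: peak over basal fluorescence ratio per well then scaled between controls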
Of the large screens only hits and unclear results are named; the others gave an inactive call. Sampled rows, rich in hits. Any-hit rate of the full collection: about 1.8%.

Cc1cc(SCCC(=O)O)nc2c(C)cccc12	M5 PAM 33.1
CC/C(CC(C)(C)c1ccccc1)=N\O	none
CCOc1ccc(CCN2C(=O)C(=O)N([C@@H](CC(C)C)CN3CCC[C@H]3CN3C(=O)C(=O)NC[C@@H]3Cc3ccccc3)C[C@@H]2Cc2ccccc2)cc1	none
COc1ccc(CN2CCC(=O)N(CCO)CC2)cc1OC	none
Cc1ccc(-n2nnnc2-c2ccco2)cc1	none
COC(=O)CCCCNC(=O)Nc1ccccc1	M5 PAM 23
CC1(C)Cc2c(ccc3ccccc23)C(c2cc3ccccc3oc2=O)=N1	CHRM5 agonist 27
CSc1ccccc1NC(=O)c1ccc(N2CCCC2=O)cc1	none
Cc1noc(C)c1-c1ccc(C(=O)NCc2cccnc2)c2occc12	none
O=S(=O)(/C=C/C=C/S(=O)(=O)c1ccccc1)c1ccccc1	CHRM4 antagonist 43
C=C(C)CSc1nncn1/N=C/c1ccc(OC)cc1	M4 PAM 30
CCCCNc1nnc(CCn2nc(C)c(Br)c2C)s1	none
C[C@@H](CSc1ccc(Br)cc1)CN1CC[C@H](NC(=O)OCc2ccccc2)CCC1=O	CHRM4 antagonist 28.0
COc1ccc(CCNc2ncnc3[nH]ncc23)cc1OC	none
CC[C@H](C)C1OC(=O)[C@@H](C)[C@@H](CC)NC(=O)[C@H](C)N(C)C(=O)C(C)(C)C(=O)C(C)NC(=O)[C@H](Cc2ccc(OC)cc2)N(C)C(=O)[C@H](C(C)C)N(C)C(=O)CNC(=O)[C@H](CC(C)C)N(C)C(=O)CNC1=O (stereo partly drawn)	M4 PAM 22.7
O=C1Nc2ccc(Br)cc2/C1=C/C1CC=CCC1 (stereo not drawn)	M5 PAM 26
CCOC(=O)C1CCN(Cc2ccc(OCc3ccccc3)cc2)CC1	CHRM4 antagonist 39
COc1ccc([C@H]2CC(=O)C=C(c3ccc(OC(F)(F)F)cc3)C2)cc1	none
CCOC(=O)[C@H]1[C@H]2COc3ccc(C)cc3[C@@H]2N2C(=O)c3cc(OC)c(OC)cc3NC(=O)[C@@]12C	none
CC(O)(C#CCN1CCOCC1)c1ccccc1 (stereo not drawn)	none
COc1ccc(S(=O)(=O)N2CCN(c3ccccc3)CC2)cc1	CHRM5 antagonist 28
CN(C)CCCN1c2ccccc2Sc2ccc3ccccc3c21	CHRM4 antagonist 27, CHRM5 antagonist 55
CC1CCc2c(sc(NC(=O)CCC(=O)O)c2C(=O)NC2CC2)C1 (stereo not drawn)	none
C=C(C)CSc1nnc(-c2ccc(OC)c(OC)c2)n1N	M4 PAM 30.5
O=C(Cc1cc(=O)[nH][nH]1)N/N=C/c1c(Cl)cccc1Cl	none
O=C1CSC(c2ccccc2)N1c1ccc([N+](=O)[O-])cc1 (stereo not drawn)	CHRM4 antagonist 33.3
COc1cc(/C=N/NC(=O)CNC(=O)c2ccco2)ccc1O	CHRM5 antagonist 27
O=C(NCc1ccccc1Cl)C(=O)c1cn(CC(=O)N2CCOCC2)c2ccccc12	M5 PAM 23
COc1ccc(S(=O)(=O)n2nc(OC(=O)c3ccco3)cc2N)cc1	M4 PAM 17.7
COC(=O)C[C@@H]1CC[C@@H](NS(=O)(=O)c2ccc(OC)cc2)[C@@H](CO)O1	none
Cn1cccc1/C=N/n1c(-c2ccco2)n[nH]c1=S	none
Cc1cc(C(=O)NCc2cccnc2)n(-c2ccccc2)n1	CHRM4 antagonist 35
CC1=C(C(=O)NCc2ccco2)C2(CCC(C)CC2)OC1=O (stereo not drawn)	none
Cc1ccc(S(=O)(=O)NC(=O)C2(C)CCN2C(=O)c2c(C)noc2C)cc1 (stereo not drawn)	none
CCOC(=O)c1c(-c2ccc3ccccc3c2)csc1NC(=O)CCCC(=O)O	none
O=C(c1ccc(Cl)cc1)C1CCCN(Cc2ccc(Oc3ncccn3)cc2)C1 (stereo not drawn)	CHRM4 antagonist 43.8
O=c1[nH]c(C2CCN(S(=O)(=O)c3ccc4c(c3)OCCO4)CC2)nc2c1nnn2Cc1ccc(F)cc1	CHRM4 antagonist 47.9
CN(C)CCCOC(=O)N1c2ccccc2C=Cc2ccccc21	CHRM4 antagonist 67, CHRM5 antagonist 81
O=C(CC[C@H]1O[C@@H](n2ccc(=O)[nH]c2=O)[C@H](O)[C@@H]1O)N1CCN(c2ccccn2)CC1	M4 PAM 21
CC(C)(Cc1nc2ccccc2[nH]1)c1nc2ccccc2[nH]1	none
C[n+]1cn(CC(O)COCc2ccccc2)c2ccccc21 (stereo not drawn)	none
NS(=O)(=O)c1ccc(NC(=O)C2Cc3ccccc3C(=O)O2)cc1 (stereo not drawn)	M4 PAM 26
O=C(Nc1ccc(S(=O)(=O)N2CCCCC2)cc1)c1ccc(CN2CCc3ccccc3C2)cc1	CHRM4 antagonist 40
CC1CCN(S(=O)(=O)c2ccc(NC(=O)c3ccccc3F)cc2)CC1	none
O=C(Cn1nnc(-c2ccccc2)n1)NNC(=O)c1cccc([N+](=O)[O-])c1	none
Cc1cc(S(=O)(=O)c2ccc(Cl)cc2)nc(S(=O)(=O)c2ccc(Cl)cc2)c1C#N	CHRM4 antagonist 87.5
COC(=O)Cc1ccc(OC2(C)CCN(Cc3ccc(-c4ccccn4)cc3)C2)cc1 (stereo not drawn)	CHRM4 antagonist 34
CCN1C(=O)c2ccc(C(=O)Nc3ccc4c(c3)OCO4)cc2C1=O	none
COc1ccc(/C=N/NC(=O)c2ccoc2C)cc1O	M4 PAM 32
CN(CCCCCCCCC(=O)/C=N/O)Cc1ccccc1	CHRM4 antagonist 73
O=C(NCCS(=O)(=O)N1CCN(c2ccc(F)cc2)CC1)c1ccco1	none
CCOc1ccccc1OCCCC(=O)NNC(=O)c1nn(C)c(=O)c2ccccc12	none
CN(CCc1ccccc1)C(c1ccnc2ccccc12)c1nnnn1-c1ccc2c(c1)OCCO2 (stereo not drawn)	none
O=C(COC(=O)C1(c2ccccc2F)CCCC1)NC1CCS(=O)(=O)C1 (stereo not drawn)	M4 PAM 24
Cc1ccc(NS(=O)(=O)c2ccc(-n3cccn3)cc2)cc1F	none
CC(=O)N1Cc2cc(C(=O)NCC(F)(F)F)nc(-c3cccc(-c4cc5ccccc5o4)c3)c2[C@H]1CCO	none
CC(C)Cn1c(C23CC4CC(CC(C4)C2)C3)n[nH]c1=S	CHRM4 antagonist 27
